Experimental data pooled from the literature.
Lines come from different studies, so protocols differ.
Cell line: NCI-H460
Observed: cell growth or viability

C=C(Cl)C(=O)Nc1cc(Nc2nc(Nc3cnn(C)c3)c3sccc3n2)c(OC)cc1N1CCN(C)CC1 — IC50 (MTT): 0.239 µM
COc1ccc(C(=O)/C=C/c2cc3c(cc2Br)OCO3)cc1S(N)(=O)=O — GI50 (SRB; 48 h): 4 µM
CCCc1n(Cc2ccc3ccccc3n2)cc[n+]1Cc1ccc2ccccc2n1 — TGI (SRB): 11.7 µM
C=C(Cl)C(=O)Nc1cc(Nc2nc(N3CCCC3)c3sccc3n2)c(OC)cc1N(C)CCN(C)C — IC50 (MTT): 6.48 µM
COc1ccc(C(=O)/C=C/c2ccc(Cl)c(Cl)c2)cc1S(N)(=O)=O — GI50 (SRB; 48 h): 2.8 µM
Cc1cc(C)n(C(=S)[S][Au][PH](CCCCCC[PH]([Au][S]C(=S)n2nc(C)cc2C)(c2ccccc2)c2ccccc2)(c2ccccc2)c2ccccc2)n1 — GI50 (SRB): 0.638 µM
CCc1n(Cc2ccc3ccccc3n2)cc[n+]1Cc1ccc2ccccc2c1 — TGI (SRB): 10.8 µM
COc1ccc(C(=O)/C=C/c2cccc(Cl)c2)cc1S(N)(=O)=O — inhibition (SRB; 10 µM): 97%
C=CC(=O)Nc1cc(Nc2nc(N3CCc4sccc4C3)c3cccnc3n2)c(OC)cc1N1CCOCC1 — IC50 (MTT): > 50 µM
c1ccc2cc(Cn3cc[n+](Cc4ccc5ccccc5c4)c3)ccc2c1 — TGI (SRB): 10.4 µM
COc1ccc(C(=O)/C=C/c2cccc3ccccc23)cc1S(N)(=O)=O — inhibition (SRB; 10 µM): 98%
CS(=O)(=O)CCNCc1ccc(-c2ccc3ncnc(Nc4ccc(OCc5cccc(F)c5)c(Cl)c4)c3c2)o1 — EC50 (MTT; 72 h): 32 µM
COc1ccc(C(=O)/C=C/c2ccc3ccccc3c2)cc1S(N)(=O)=O — inhibition (SRB; 10 µM): 98%
COc1cc(N(C)CCN(C)C)c(NC(=O)C=C(C)C)cc1Nc1nc(Nc2cnn(C)c2)c2sccc2n1 — IC50 (MTT): 1.32 µM
COc1ccc(C(=O)/C=C/c2cccnc2)cc1S(N)(=O)=O — GI50 (SRB; 48 h): 9.1 µM
C/C=C/C(=O)Nc1cc(Nc2nc(Nc3cnn(C)c3)c3sccc3n2)c(OC)cc1N(C)CCN(C)C — IC50 (MTT): > 50 µM
c1ccc(-c2n(Cc3ccc4ccccc4c3)cc[n+]2Cc2ccc3ccccc3c2)cc1 — TGI (SRB): 2.87 µM
CN1C[C@H](C(=O)N[C@]2(C)O[C@@]3(O)[C@@H]4CCCN4C(=O)[C@H](Cc4ccccc4)N3C2=O)C[C@@H]2c3cccc4[nH]cc(c34)C[C@H]21 — EC50 (MTT; 72 h): 67 µM
C=CC(=O)Nc1cc(Nc2nc(N3CCc4sccc4C3)c3cccnc3n2)c(OC)cc1N1CCSCC1 — IC50 (MTT): 0.229 µM
COc1ccc(-c2ccc(-c3ccc(C(=N)N)nc3)s2)cc1 — GI50 (SRB): 0.52 µM
